The target in test [1] is T1, Tyrosine-protein phosphatase non-receptor type 5 (Homo sapiens) (UniProt P54829).
T1 sequence (whole entry): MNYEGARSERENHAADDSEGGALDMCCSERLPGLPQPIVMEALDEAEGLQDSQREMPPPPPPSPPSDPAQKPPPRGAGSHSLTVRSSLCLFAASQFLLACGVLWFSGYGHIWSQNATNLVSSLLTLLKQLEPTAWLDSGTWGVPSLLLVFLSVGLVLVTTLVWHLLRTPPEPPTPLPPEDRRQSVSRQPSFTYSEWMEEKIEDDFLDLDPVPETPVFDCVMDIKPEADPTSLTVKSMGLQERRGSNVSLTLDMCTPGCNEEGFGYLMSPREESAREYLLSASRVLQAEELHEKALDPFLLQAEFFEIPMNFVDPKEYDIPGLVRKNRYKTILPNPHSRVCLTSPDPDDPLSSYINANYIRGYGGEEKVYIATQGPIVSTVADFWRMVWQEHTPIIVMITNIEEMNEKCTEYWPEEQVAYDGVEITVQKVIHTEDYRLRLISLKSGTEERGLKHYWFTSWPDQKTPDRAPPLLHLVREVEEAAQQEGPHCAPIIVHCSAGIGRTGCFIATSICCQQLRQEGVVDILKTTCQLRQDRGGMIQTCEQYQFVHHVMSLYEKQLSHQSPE
The test can be described thus: Binding affinity to human 15N-labeled STEP PTP domain (281 to 563 residues) expressed in Escherichia coli OD2 assessed as induction of chemical perturbation at 500 uM by 1H,15N TROSY NMR spectral analysis. Summed up: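 40 μM 15N-labelled STEP PTP domain in 20 mM Tris-d11, 100 mM NaCl, 1 mM TCEP, pH 7.4, 8% D2O, 1% DMSO-d6, 298 K. TROSY spectra used 192 transients and 64 indirect points. Binders were called by manual comparison with the protein-only reference spectrum.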

Test [2] deals with T2, Tyrosine-protein phosphatase non-receptor type 5 (Homo sapiens, UniProt P54829).
T2 sequence (P54829 whole entry): T1 sequence (whole entry)
Nature of the test: Binding affinity to human STEP PTP domain (281 to 563 residues) expressed in Escherichia coli BL21(DE3) by ITC. Summed up:
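Desalted STEP PTP domain in 10 mM HEPES, 200 mM NaCl, 0.5 mM TCEP, pH 7.5. 200 μM protein titrated with 18 × 2 μL injections of 2 mM ligand at 25 °C. Single-site model fit gave ΔH, n, ΔS and Ka; mean ± SD of three independent titrations.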

The species entered for test [3] is Homo sapiens. The test can be described thus: Activation of human STEP46 (197 to 565 residues) expressed in Escherichia coli BL21(DE3) at 500 uM using biotin-pFyn peptide substrate after 60 mins by AlphaLISA assay relative to control. Summed up:
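STEP46 (50 nM final) with biotinylated pFyn peptide (20 nM final) and compound in 1% DMSO, 60 min at room temperature in the dark. Detection by anti non-phospho Src/Tyr416 antibody in stop buffer containing 10 μM orthovanadate, plus protein A acceptor and streptavidin donor beads, 15 min each. % CTL computed against enzyme (100%) and no-enzyme (0%) controls.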
A general note: In Alpha technology, singlet oxygen from a donor bead excites a nearby acceptor bead.

The species named for test [4] is Homo sapiens. The test can be described thus: Activation of human STEP46 (197 to 565 residues) expressed in Escherichia coli BL21(DE3) using pFyn peptide substrate after 60 mins by RapidFire MS/MS assay relative to control. The method in brief: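 Unlabeled Fyn peptide with STEP46 (50 nM final) and compound (500 μM final) in 50 mM HEPES, 0.02% Brij35, 1 mM DTT; 1 h at room temperature. Stopped with sodium orthovanadate (12 μM final), internal standard peptide added, dephosphorylation quantified by RapidFire MS/MS using MRM in positive mode.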

Test [5] deals with T1, Tyrosine-protein phosphatase non-receptor type 5 (Homo sapiens). The test can be described thus: Activation of human STEP PTP domain (281 to 563 residues) expressed in Escherichia coli BL21(DE3) at 500 uM using biotin-pFyn peptide substrate after 60 mins by AlphaLISA assay relative to control. The method in brief: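 AlphaLISA on the human STEP PTP domain (E. coli BL21(DE3)), 20 nM enzyme with 3 nM biotin-pFyn peptide, otherwise as for STEP46: 60 min at room temperature, anti non-phospho Src/Tyr416 antibody with orthovanadate stop, donor and acceptor beads, % of enzyme and no-enzyme controls.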

For test [6], the species on record is Homo sapiens. The test can be described thus: Activation of human STEP46 (197 to 565 residues) expressed in Escherichia coli BL21(DE3) at 1000 uM preincubated for 10 mins followed by DiFMUP substrate addition and measured at 1 min time interval for 30 mins by fluorescence assay relative to control. The method in brief:
(§1)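 STEP46 preincubated 10 min at room temperature with compound; reaction started with DiFMUP. Final: 100 nM STEP46, 1 μM DiFMUP, 50 mM HEPES, 0.02% Brij 35, 1 mM DTT, 5% DMSO. Fluorescence (ex 340/em 460 nm) every 1 min for 30 min at 37 °C; no-enzyme background subtracted. Linear slope expressed relative to enzyme without compound (100%).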

Test [7] is filed under the species Homo sapiens. Nature of the test: Activation of human STEP46 (197 to 565 residues) expressed in Escherichia coli BL21(DE3) at 300 uM preincubated for 10 mins followed by DiFMUP substrate addition and measured at 1 min time interval for 30 mins by fluorescence assay relative to control. Summed up: as §1
Test [8] concerns the target T3, Tyrosine-protein phosphatase non-receptor type 5 (Mus musculus) (UniProt P54830).
T3 sequence (whole entry): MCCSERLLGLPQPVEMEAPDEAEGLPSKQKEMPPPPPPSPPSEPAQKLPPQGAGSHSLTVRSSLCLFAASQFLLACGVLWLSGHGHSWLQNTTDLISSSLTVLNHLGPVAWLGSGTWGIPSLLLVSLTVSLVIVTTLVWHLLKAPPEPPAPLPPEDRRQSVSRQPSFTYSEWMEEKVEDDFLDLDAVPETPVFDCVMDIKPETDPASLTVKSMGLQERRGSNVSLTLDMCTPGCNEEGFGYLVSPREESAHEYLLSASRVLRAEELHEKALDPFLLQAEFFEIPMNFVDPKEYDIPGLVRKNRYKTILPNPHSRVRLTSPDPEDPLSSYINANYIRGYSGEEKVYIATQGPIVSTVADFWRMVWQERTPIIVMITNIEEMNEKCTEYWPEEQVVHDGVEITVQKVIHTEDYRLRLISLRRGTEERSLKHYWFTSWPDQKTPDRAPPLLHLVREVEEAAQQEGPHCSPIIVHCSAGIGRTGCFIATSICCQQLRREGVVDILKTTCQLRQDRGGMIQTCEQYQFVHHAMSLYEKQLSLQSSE
Nature of the test: Activation of mouse STEP PTP domain (244 to 539 residues) expressed in Escherichia coli BL21(DE3) at 500 uM using biotin-pFyn peptide substrate after 60 mins by AlphaLISA assay.

The species named for test [9] is Homo sapiens. The test can be described thus: Binding affinity to human STEP46 (197 to 565 residues) expressed in Escherichia coli BL21(DE3) assessed as increase in melting temperature at 500 uM by SYPRO Orange dye based DSF. The method in brief: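 STEP46 at 5 μM with 25× SYPRO Orange and 500 μM ligand (1% DMSO) in 20 mM HEPES pH 7.5, 50 mM NaCl, 1 mM TCEP, in duplicate. Heated 25 to 95 °C at 1 °C/min with reads every 0.5 °C. Tm taken from the minimum of the first-derivative curve; ΔTm relative to DMSO.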

By Kd is commonly meant the constant that tells how readily two partners part at equilibrium. The ΔTm is the change in melting temperature against a reference sample.

The source made the active and inactive calls. The rule behind the calls is not given here.

`N=C(N)Nc1cc(C2CCNCC2)cc(C(F)(F)F)c1`: the outcome in test [1] and in test [8] was Active. For the same molecule, binding in [2] was characterised by a dissociation constant (Kd) of 800 µM. The Activity in the test filed under Homo sapiens [3] was determined as 56%; in the test filed under Homo sapiens [4], 28%; in test [5], 61%; in the test listed under Homo sapiens [6] it was 48%; in the test filed under Homo sapiens [7], 27%. The shift in melting temperature (ΔTm) in the test filed under Homo sapiens [9] stood at 1.4 °C.

Values taken from ChEMBL document CHEMBL4308845, “Allosteric Activation of Striatal-Enriched Protein Tyrosine Phosphatase (STEP, PTPN5) by a Fragment-like Molecule” (J Med Chem, 2019).
